Results reported in ChEMBL document CHEMBL1140876, “Synthesis and antibacterial property of quinolines with potent DNA gyrase activity” (2009).
Converted amounts (≈) assume the structure as drawn. The source made the active and inactive calls. No cut-off for these calls is given here.

How the values were obtained:
[1] = Inhibition of DNA gyrase assessed as conversion of relaxed pBR322 to supercoiled form
Procedure, shortened: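 Supercoiling in 15 µL reactions: gyrase assay buffer, 150 ng relaxed pBR322, 2–3 µL purified DNA gyrase, 3 h at 37 °C (E. coli); stopped with 50% glycerol/0.25% bromophenol blue; 1% agarose in 1× TBE pH 8.3, 90 V 3 h; ethidium bromide stain; supercoiled band brightness by densitometry. Ciprofloxacin comparator.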

[2] = Inhibition of DNA gyrase assessed as pBR322 DNA relaxation at 1 uM
Procedure, shortened: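 Relaxation without ATP: gyrase (60 nM) with supercoiled pBR322 DNA (6 nM) and drug at […] for 1 h at 37 °C; relaxation judged by gel. Ciprofloxacin, novobiocin and nalidixic acid comparators.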

Staphylococcus aureus [3] = assay: Antimicrobial activity against Staphylococcus aureus by broth microdilution assay; assay type: functional
Procedure, shortened: (§1)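 Broth microdilution per NCCLS 1997 in 96-well plate; final inoculum 10^5 cfu/mL; incubated 35.7 °C in air 18–20 h; MIC read as lowest concentration with no visible growth.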

Escherichia coli [4] = assay: Antimicrobial activity against Escherichia coli by broth microdilution assay; assay type: functional; procedure, shortened: as §1
Pseudomonas aeruginosa [5] = assay: Antimicrobial activity against Pseudomonas aeruginosa by broth microdilution assay; assay type: functional; procedure, shortened: as §1
Klebsiella pneumoniae [6] = assay: Antimicrobial activity against Klebsiella pneumoniae by broth microdilution assay; assay type: functional; procedure, shortened: as §1
Salmonella typhi = assay: Antimicrobial activity against Salmonella typhi by broth microdilution assay; assay type: functional, Salmonella enterica subsp. enterica serovar Typhi; details: Salmonella enterica
Procedure, shortened: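 Broth microdilution in 96-well plates following the NCCLS 1997 protocol. Final inoculum was 10^5 cfu/mL, with a control organism run alongside. Plates were incubated at 35.7 °C in air for 18–20 h. MIC is the lowest concentration with no visible growth.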

Bacillus subtilis [7] = assay: Antimicrobial activity against Bacillus subtilis by broth microdilution assay; assay type: functional; procedure, shortened: as §1
Staphylococcus aureus [8] = assay: Antimicrobial activity against Staphylococcus aureus at 5 ug after 24 hrs by disk diffusion method; assay type: functional; details: read-out: IZ
Procedure, shortened: (§2)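 Inoculum made in 0.85% saline against McFarland standard, swabbed evenly onto nutrient agar; sterile filter-paper discs set equidistant and loaded with equal volumes of drug at varying amounts; zone of inhibition measured after 24 h at 37 °C; ciprofloxacin reference.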

Pseudomonas aeruginosa [9] = assay: Antimicrobial activity against Pseudomonas aeruginosa at 5 ug after 24 hrs by disk diffusion method; assay type: functional; details: read-out: IZ; procedure, shortened: as §2
Klebsiella pneumoniae [10] = assay: Antimicrobial activity against Klebsiella pneumoniae at 5 ug after 24 hrs by disk diffusion method; assay type: functional; details: read-out: IZ; procedure, shortened: as §2
Salmonella typhimurium [11] = assay: Antimicrobial activity against Salmonella Typhimurium at 5 ug after 24 hrs by disk diffusion method; assay type: functional, Salmonella enterica subsp. enterica serovar Typhimurium; details: Salmonella enterica, read-out: IZ; procedure, shortened: as §2
Bacillus subtilis [12] = assay: Antimicrobial activity against Bacillus subtilis at 5 ug after 24 hrs by disk diffusion method; assay type: functional; details: read-out: IZ; procedure, shortened: as §2
Staphylococcus aureus [13] = assay: Antimicrobial activity against Staphylococcus aureus at 10 ug after 24 hrs by disk diffusion method; assay type: functional; details: read-out: IZ; procedure, shortened: as §2
Escherichia coli [14] = assay: Antimicrobial activity against Escherichia coli at 10 ug after 24 hrs by disk diffusion method; assay type: functional; details: read-out: IZ; procedure, shortened: as §2
Pseudomonas aeruginosa [15] = assay: Antimicrobial activity against Pseudomonas aeruginosa at 10 ug after 24 hrs by disk diffusion method; assay type: functional; details: read-out: IZ; procedure, shortened: as §2
Klebsiella pneumoniae [16] = assay: Antimicrobial activity against Klebsiella pneumoniae at 10 ug after 24 hrs by disk diffusion method; assay type: functional; details: read-out: IZ; procedure, shortened: as §2
Salmonella typhimurium [17] = assay: Antimicrobial activity against Salmonella Typhimurium at 10 ug after 24 hrs by disk diffusion method; assay type: functional, Salmonella enterica subsp. enterica serovar Typhimurium; details: Salmonella enterica, read-out: IZ; procedure, shortened: as §2
Bacillus subtilis [18] = assay: Antimicrobial activity against Bacillus subtilis at 10 ug after 24 hrs by disk diffusion method; assay type: functional; details: read-out: IZ; procedure, shortened: as §2
Staphylococcus aureus [19] = assay: Antimicrobial activity against Staphylococcus aureus at 15 ug after 24 hrs by disk diffusion method; assay type: functional; details: read-out: IZ; procedure, shortened: as §2
Escherichia coli [20] = assay: Antimicrobial activity against Escherichia coli at 15 ug after 24 hrs by disk diffusion method; assay type: functional; details: read-out: IZ; procedure, shortened: as §2
Pseudomonas aeruginosa [21] = assay: Antimicrobial activity against Pseudomonas aeruginosa at 15 ug after 24 hrs by disk diffusion method; assay type: functional; details: read-out: IZ; procedure, shortened: as §2
Klebsiella pneumoniae [22] = assay: Antimicrobial activity against Klebsiella pneumoniae at 15 ug after 24 hrs by disk diffusion method; assay type: functional; details: read-out: IZ; procedure, shortened: as §2
Salmonella typhimurium [23] = assay: Antimicrobial activity against Salmonella Typhimurium at 15 ug after 24 hrs by disk diffusion method; assay type: functional, Salmonella enterica subsp. enterica serovar Typhimurium; details: Salmonella enterica, read-out: IZ; procedure, shortened: as §2
Bacillus subtilis [24] = assay: Antimicrobial activity against Bacillus subtilis at 15 ug after 24 hrs by disk diffusion method; assay type: functional; details: read-out: IZ; procedure, shortened: as §2
Staphylococcus aureus [25] = assay: Antimicrobial activity against Staphylococcus aureus at 20 ug after 24 hrs by disk diffusion method; assay type: functional; details: read-out: IZ; procedure, shortened: as §2
Pseudomonas aeruginosa [26] = assay: Antimicrobial activity against Pseudomonas aeruginosa at 20 ug after 24 hrs by disk diffusion method; assay type: functional; details: read-out: IZ; procedure, shortened: as §2
Klebsiella pneumoniae [27] = assay: Antimicrobial activity against Klebsiella pneumoniae at 20 ug after 24 hrs by disk diffusion method; assay type: functional; details: read-out: IZ; procedure, shortened: as §2
Salmonella typhimurium [28] = assay: Antimicrobial activity against Salmonella Typhimurium at 20 ug after 24 hrs by disk diffusion method; assay type: functional, Salmonella enterica subsp. enterica serovar Typhimurium; details: Salmonella enterica, read-out: IZ; procedure, shortened: as §2
Bacillus subtilis [29] = assay: Antimicrobial activity against Bacillus subtilis at 20 ug after 24 hrs by disk diffusion method; assay type: functional; details: read-out: IZ; procedure, shortened: as §2
Staphylococcus aureus [30] = assay: Antimicrobial activity against Staphylococcus aureus at 25 ug after 24 hrs by disk diffusion method; assay type: functional; details: read-out: IZ; procedure, shortened: as §2
Pseudomonas aeruginosa [31] = assay: Antimicrobial activity against Pseudomonas aeruginosa at 25 ug after 24 hrs by disk diffusion method; assay type: functional; details: read-out: IZ; procedure, shortened: as §2
Klebsiella pneumoniae [32] = assay: Antimicrobial activity against Klebsiella pneumoniae at 25 ug after 24 hrs by disk diffusion method; assay type: functional; details: read-out: IZ; procedure, shortened: as §2
Salmonella typhimurium [33] = assay: Antimicrobial activity against Salmonella Typhimurium at 25 ug after 24 hrs by disk diffusion method; assay type: functional, Salmonella enterica subsp. enterica serovar Typhimurium; details: Salmonella enterica, read-out: IZ; procedure, shortened: as §2
Bacillus subtilis [34] = assay: Antimicrobial activity against Bacillus subtilis at 25 ug after 24 hrs by disk diffusion method; assay type: functional; details: read-out: IZ; procedure, shortened: as §2

O=C(O)c1cn(C2CC2)c2cc(N3CCNCC3)c(F)cc2c1=O [CIPROFLOXACIN]
Activity [1]: Active
Activity [2]: Active
MIC50 (Staphylococcus aureus [3]): 0.5 µg/mL (≈ 1.51 µM)
MIC90 (Staphylococcus aureus [3]): 1 µg/mL (≈ 3.02 µM)
MIC50 (Escherichia coli [4]): 0.015 µg/mL (≈ 0.0453 µM)
MIC90 (Escherichia coli [4]): 0.03 µg/mL (≈ 0.0905 µM)
MIC50 (Pseudomonas aeruginosa [5]): 0.125 µg/mL (≈ 0.377 µM)
MIC90 (Pseudomonas aeruginosa [5]): 1 µg/mL (≈ 3.02 µM)
MIC50 (Klebsiella pneumoniae [6]): 0.03 µg/mL (≈ 0.0905 µM)
MIC90 (Klebsiella pneumoniae [6]): 0.5 µg/mL (≈ 1.51 µM)
MIC50 (Salmonella typhi): 0.04 µg/mL (≈ 0.121 µM)
MIC90 (Salmonella typhi): 0.15 µg/mL (≈ 0.453 µM)
MIC50 (Bacillus subtilis [7]): 0.04 µg/mL (≈ 0.121 µM)
MIC90 (Bacillus subtilis [7]): 0.15 µg/mL (≈ 0.453 µM)
zone of inhibition at 5 µg/disc (Staphylococcus aureus [8]): 22 mm
zone of inhibition at 5 µg/disc (Pseudomonas aeruginosa [9]): 12 mm
zone of inhibition at 5 µg/disc (Klebsiella pneumoniae [10]): 24 mm
zone of inhibition at 5 µg/disc (Salmonella typhimurium [11]): 14 mm
zone of inhibition at 5 µg/disc (Bacillus subtilis [12]): 6 mm
zone of inhibition at 10 µg/disc (Staphylococcus aureus [13]): 24 mm
zone of inhibition at 10 µg/disc (Escherichia coli [14]): 16 mm
zone of inhibition at 10 µg/disc (Pseudomonas aeruginosa [15]): 14 mm
zone of inhibition at 10 µg/disc (Klebsiella pneumoniae [16]): 26 mm
zone of inhibition at 10 µg/disc (Salmonella typhimurium [17]): 16 mm
zone of inhibition at 10 µg/disc (Bacillus subtilis [18]): 7 mm
zone of inhibition at 15 µg/disc (Staphylococcus aureus [19]): 26 mm
zone of inhibition at 15 µg/disc (Escherichia coli [20]): 18 mm
zone of inhibition at 15 µg/disc (Pseudomonas aeruginosa [21]): 16 mm
zone of inhibition at 15 µg/disc (Klebsiella pneumoniae [22]): 30 mm
zone of inhibition at 15 µg/disc (Salmonella typhimurium [23]): 18 mm
zone of inhibition at 15 µg/disc (Bacillus subtilis [24]): 9 mm
zone of inhibition at 20 µg/disc (Staphylococcus aureus [25]): 30 mm
zone of inhibition at 20 µg/disc (Pseudomonas aeruginosa [26]): 20 mm
zone of inhibition at 20 µg/disc (Klebsiella pneumoniae [27]): 34 mm
zone of inhibition at 20 µg/disc (Salmonella typhimurium [28]): 22 mm
zone of inhibition at 20 µg/disc (Bacillus subtilis [29]): 10 mm
zone of inhibition at 25 µg/disc (Staphylococcus aureus [30]): 36 mm
zone of inhibition at 25 µg/disc (Pseudomonas aeruginosa [31]): 23 mm
zone of inhibition at 25 µg/disc (Klebsiella pneumoniae [32]): 36 mm
zone of inhibition at 25 µg/disc (Salmonella typhimurium [33]): 24 mm
zone of inhibition at 25 µg/disc (Bacillus subtilis [34]): 12 mm
